The list is not random: actives were taken first. Their share in the collection is about 2.4%.
MC4R barr agon: activates human MC4R beta-arrestin recruitment | P32245 | U2OS MC4R beta-arrestin complementation, luminescence; percent of melanotan II response, DMSO zero | activation, % at 8.9 µM | hit rate 0.98% among 360,000 | AID 540308;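 active = activation above a per-plate cutoff, the mean activation of sample wells on that plate plus 3 SD, cut at about 8% in these data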
Target sequence (P32245 whole entry, looked up): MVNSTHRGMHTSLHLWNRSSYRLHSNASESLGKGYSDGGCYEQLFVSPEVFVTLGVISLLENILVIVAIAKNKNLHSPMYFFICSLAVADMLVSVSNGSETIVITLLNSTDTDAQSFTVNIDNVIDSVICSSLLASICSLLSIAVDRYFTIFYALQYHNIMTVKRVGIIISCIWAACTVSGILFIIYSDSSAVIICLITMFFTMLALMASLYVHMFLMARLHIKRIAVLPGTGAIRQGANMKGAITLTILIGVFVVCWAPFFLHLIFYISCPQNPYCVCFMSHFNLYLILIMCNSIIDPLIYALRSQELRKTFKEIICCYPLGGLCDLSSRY
H9c2 TAG inh: inhibitors of triacylglycerol accumulation; H9c2 cells, Nile Red lipid (TAG) fluorescence; cells loaded with 200 µM oleic acid; inhibition, % at 12.5 µM; hit rate 0.66% among 230,000;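 active = pattern-corrected inhibition of lipid staining of at least 50% with the nuclear-stain viability signal not falling by more than 50%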;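 note: 0% = DMSO wells and 100% = triacsin C control wells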
TbMetRS inhib: Trypanosoma brucei MetRS inhibition; purified T. brucei MetRS, ATP depletion, Kinase-Glo luminescence; inhibition, % at 11.9 µM; hit rate 0.4% among 360,000; AID 624268;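 active = inhibition above a per-plate cutoff of the control wells' mean inhibition plus 3 SD, cut at about 5.5% in these data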;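 note: 0% = DMSO wells median and 100% = median of wells with control inhibitor compound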
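Material: parasite MetRS enzyme / Replication: singlicate, one well per compound / Signal: luminescence of leftover ATP / Schedule: 2 h aminoacylation at 25 °C after 15 min preincubation / Medium: HEPES-MgCl2-KCl buffer plus DTT, spermine, BSA, pyrophosphatase / Doses: 11.9 µM single point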
aDG glyco act: alpha-DG glycosylation activation; AID 624168; activation, % at 10 µM; Pro5-aDG cells, alpha-DG glycosylation AlphaScreen (IIH6); 0% Pro5, 100% B10-LARGE cell signal; hit rate 0.22% among 360,000;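 active = activation of at least 8% versus controls, or a plate z-score of at least 8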;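 note: Pro5 are CHO cells carrying HIG-tagged alpha-DG that lacks glycosylation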
MC4R antag cAMP: antagonists of human melanocortin 4 receptor (MC4R) | P32245 | MC4R-expressing cells, MTII-stimulated cAMP, LANCE TR-FRET | inhibition, % at 6.5 µM | hit rate 0.48% among 360,000 | AID 540295;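 active = inhibition above its plate's cutoff, the mean of tested wells on that plate plus 3 SD, cut at about 29% in these data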;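 note: 0% = Melanotan II alone and 100% = Melanotan II plus saturating MCL0020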
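Test system: U2OS cells stably expressing human melanocortin 4 receptor (MC4R); also added: Melanotan II challenge; compound: 6.5 µM single dose; timing: 30-min compound preincubation, 1-h Melanotan II challenge, 1-h detection, room temperature; signal: Eu-cAMP/anti-cAMP TR-FRET, emission 671 nm; repeats: one well per compound, no replicates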
NTR1 ag: activates human neurotensin receptor 1; P30989; NTR1-U2OS beta-arrestin-GFP spot imaging, agonist mode; activation, % at 20 µM; hit rate 0.17% among 330,000; AID 493036;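 active = activation at or above 40% of the spot to cytoplasm intensity ratio, with at least 20 cells analyzed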;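 note: 0% = DMSO without peptide and 100% = 100 nM NTR1 peptide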
Target sequence (P30989 whole entry, looked up): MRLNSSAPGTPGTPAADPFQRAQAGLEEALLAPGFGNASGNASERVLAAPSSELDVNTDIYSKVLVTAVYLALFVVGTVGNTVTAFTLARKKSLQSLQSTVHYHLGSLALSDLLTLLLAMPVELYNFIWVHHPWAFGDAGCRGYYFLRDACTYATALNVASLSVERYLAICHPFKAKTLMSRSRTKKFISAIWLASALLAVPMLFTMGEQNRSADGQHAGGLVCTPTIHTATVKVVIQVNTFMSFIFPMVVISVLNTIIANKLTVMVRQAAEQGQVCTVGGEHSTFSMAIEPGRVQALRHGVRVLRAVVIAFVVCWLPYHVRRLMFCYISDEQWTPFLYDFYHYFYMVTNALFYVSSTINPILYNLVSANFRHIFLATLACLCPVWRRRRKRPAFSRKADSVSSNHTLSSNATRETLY
MC4R barr ag: human MC4R beta-arrestin agonism confirmation. shares compounds with MC4R barr agon. U2OS MC4R beta-arrestin recruitment, luminescence; scaled DMSO 0%, Melanotan II 100%. activation, % at 8.9 µM. hit rate 31% among 2,400. AID 602192;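 active = mean activation across replicates above the hit cutoff set in the earlier primary screen, cut at about 8% in these data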
MOR-DOR barr ag: OPRM1-OPRD1 heterodimer agonism counter-screen | U2OS PathHunter beta-arrestin, beta-gal luminescence; percent of deltorphin B response, DMSO zero | hit rate 5.8% among 2,400 | activation, % at 9.2 µM | shares compounds with MC4R barr agon;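 active = mean activation across replicates exceeds the hit threshold derived in the earlier primary screen, cut at about 18% in these data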;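 note: 100% = deltorphin B at 0.9 µM final and 0% = DMSO alone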
* hit, by the source's call; nt = no result given.

SMILES | MC4R barr agon | H9c2 TAG inh | TbMetRS inhib | aDG glyco act | MC4R antag cAMP | NTR1 ag | MC4R barr ag | MOR-DOR barr ag
O=C(Nc1ccc(C(O)c2ccccc2)cc1)[C@H]1C[C@H](O)[C@@H](CO)O1 (some centres undefined) | -1 | 0 | 0 | 0 | 0 | nt | nt | nt
COc1ccc(-c2cnc3c(NC(C)=O)cc(-c4ccc(C(=O)N5CCOCC5)cc4)cn23)cc1OC | 11* | 2 | 0 | 1 | 3 | nt | 9.4* | 3
CCCOc1ccc(/C=N/NC(=O)CN(c2ccc(OCC)cc2)S(C)(=O)=O)cc1 | 3 | 7 | 0 | 0 | 1 | 2 | nt | nt
O=C(COC(=O)c1ccc(O)cc1)c1ccc2c(c1)OCCO2 | -4 | -16 | -1 | 0 | 2 | 1 | nt | nt
N#C/C(=C\c1cn(CCOc2ccccc2F)c2ccccc12)C(=O)NCc1cccs1 | 10* | nt | 0 | 0 | 10 | 2 | 26* | 8
COc1ccccc1N1CCN(S(=O)(=O)c2ccc(-c3ccc(=O)[nH]n3)o2)CC1 | -3 | nt | -1 | 1 | 0 | 2 | nt | nt
C1CCC(C(CC2CCCCN2)C2CCCCC2)CC1 (centres undefined) | 11* | 130 | -1 | 1 | 14 | 25 | 12* | 13
Cc1ccc(NC(=O)CSc2nnc(Cc3ccccc3)o2)cc1 | 0 | nt | 0 | 0 | -4 | 1 | nt | nt
Cc1ccc(NC(=O)CN(C)C(=O)c2sc3cc(Cl)ccc3c2Cl)cc1 | 10* | -8 | 0 | 0 | 1 | 1 | 2 | 6
COC(=O)c1cc(OC)c(OC)cc1NC(=O)Nc1ccc(OC)cc1 | 14* | -4 | 0 | 0 | 9 | 0 | -1 | 2
C=C(C)COc1ccc(-c2[nH]ncc2Oc2ccc(OC)cc2)c(O)c1 | 1 | 11 | 0 | 0 | 1 | 38 | nt | nt
Cc1cccc(/C=N/NC(=O)c2ccccc2OCc2cccc(Br)c2)n1 | 0 | nt | -1 | 0 | -4 | 7 | nt | nt
CC(C)(C)n1nnnc1C(c1ccccc1)N1CCN(C(=O)c2ccco2)CC1 (centres undefined) | nt | nt | -1 | 0 | nt | nt | nt | nt
CCCCCCCCNC(=O)c1cccnc1SCC(=O)Nc1ccccc1OC | 15* | nt | 0 | 0 | -2 | 9 | 8 | 5
O=C(Nc1ccccc1)c1cc(C2CCCCN2C(=O)c2cccs2)on1 (centres undefined) | -1 | 7 | 0 | 0 | 2 | nt | nt | nt
CC1CCCN(S(=O)(=O)c2ccc(NC(=O)Cn3nnc(-c4ccccc4F)n3)cc2)C1 (centres undefined) | 3 | nt | 0 | 0 | 4 | 3 | nt | nt
CCCCCCCCC[n+]1cccc2c3ccccc3ccc21 | 13* | nt | 5.7* | 3 | -12 | 9 | 8.4* | 7
COc1ccc(-c2ccc(/C=C3/C(=N)N4C=CSC4=NC3=O)o2)c([N+](=O)[O-])c1 | 20* | nt | 1 | 0 | -3 | nt | 3 | 2
O=C(N/N=C/c1cccc([N+](=O)[O-])c1)c1cccc2cc[nH]c12 | 0 | 4 | 0 | 0 | -3 | -1 | nt | nt
Cc1ccccc1CSCCNC(=O)Nc1ccccc1 | 3 | nt | 5 | 0 | 3 | -1 | nt | nt
COCCCNC(=O)CCc1nc(-c2ccccc2Cl)no1 | -1 | -22 | 0 | 0 | 2 | -1 | nt | nt
COc1ccc(Cl)cc1S(=O)(=O)N1CCC(C(=O)NCc2ccccn2)CC1 | -1 | 20 | 1 | 0 | -7 | 0 | nt | nt
Cc1ccc(C)c(C(=O)OCC(=O)NC(=O)NCc2ccccc2)c1 | 13* | -9 | 0 | 0 | 20 | nt | 7 | 11
CC1CC2(CC(CN(C3CCCCC3)C3CCCCC3)OC2=O)C(=O)O1 (centres undefined) | nt | nt | -1 | 0 | nt | nt | nt | nt
Cc1ccc(C2=N/C(=C\c3ccc(F)cc3)C(=O)N2)cc1 | 22* | 8 | 0 | 0 | 0 | 6 | 3 | 2
SMILES | MC4R barr agon | H9c2 TAG inh | TbMetRS inhib | aDG glyco act | MC4R antag cAMP | NTR1 ag | MC4R barr ag | MOR-DOR barr ag
Cc1ccc(S(=O)(=O)N2[C@@H](CO)CO[C@H]2CC(=O)OCc2ccccc2)cc1 | nt | nt | -1 | 3 | nt | nt | nt | nt
O=C(c1ccc(COc2ccc3ccccc3c2)o1)N1N=C(C(F)F)CC1(O)C(F)F (centres undefined) | 30* | nt | -1 | 0 | -4 | 26 | 16* | 6
COCCCNC(=S)NNC(=O)c1ccc(C(C)(C)C)cc1 | 2 | 3 | -1 | 0 | 1 | 1 | nt | nt
CS(=O)(=O)N1CCN(c2ccc(NC(=O)c3ccc(-c4ccc(Cl)cc4)o3)cc2)CC1 | 12* | nt | -1 | 0 | 1 | 16 | -1 | 9
CC(C)Oc1ccc(C(CC(=O)O)c2ccc(F)cc2)cc1 (centres undefined) | -1 | 12 | 0 | 0 | 4 | 1 | nt | nt
CC(=O)Nc1cc(-c2cccc(C(=O)N(C)C)c2)cn2c(-c3ccc(F)c(Cl)c3)cnc12 | 16* | -9 | 0 | 0 | 9 | nt | 23* | 2
C=CCOc1cccc(/C=C/c2nc3ccccc3c(=O)[nH]2)c1 | 24* | nt | 0 | 0 | 3 | 0 | 0 | 4
O=C(C[C@H]1CC[C@H](NC(=O)Nc2ccccc2F)[C@@H](CO)O1)NCc1ccc(-c2ccccc2)cc1 | nt | nt | -1 | 0 | nt | nt | nt | nt
COC(=O)c1sccc1NC(=O)c1ccc(Cl)s1 | 12* | nt | 0 | 0 | 15 | 0 | 0 | 2
COc1cccc(-c2sc3ccccc3c2-c2ccc(OCCN3CCCC3)cc2)c1 | 11* | 15 | 0 | 2 | 10 | 12 | 46* | 12
CCN(C(=O)CSc1nnc(-c2ccccc2Br)o1)C1CCS(=O)(=O)C1 (centres undefined) | 4 | 0 | -1 | 3 | -1 | 4 | nt | nt
Cc1cc(NC(=O)COC(=O)c2oc3c(ccc4ccccc43)c2C)no1 | 18* | 4 | -1 | 0 | 17 | 2 | 6 | 6
O=C(Cc1ccccc1)NNc1c2ccccc2nc2ccccc12 | 2 | -15 | 0 | 0 | 18 | 6 | nt | nt
CCOC(=O)c1ccccc1Nc1cn(C(C)=O)c2ccccc12 | 2 | 37 | -1 | 0 | -21 | 6 | nt | nt
O=C1C=C(O)CC2(CCCCC2)C1 | nt | nt | 0 | 0 | nt | nt | nt | nt
